Shown are actives, neighbours in structure and some others; about 6.4% of the full set was active somewhere.
GRIN3A LBD mod: NR3A (human) ligand-binding domain modulation; NR3A LBD differential scanning fluorimetry, Tm shift; 0% = protein alone, 100% = glycine-bound protein; Tm shift relative to glycine control, % at 25 µM; actives 2.5% (n = 340,000); AID 1259313;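 active = melting temperature shift of at least 10% of the positive control shift, at one fixed dose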
CHOP inh: blocks CHOP induction under ER stress; CHO-K1 CHOP-promoter luciferase, tunicamycin-induced, 15-18 h; inhibition, % at 10 µM; actives 3.8% (n = 220,000);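 active = compounds that reduced the stress-induced luciferase reporter signal by more than about 70% of percent inhibition, limit read from the data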;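 also: 0% = tunicamycin plus vehicle and 100% = wells without tunicamycin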
MPTP inh: blocks calcium-induced mitochondrial swelling; isolated mouse mitochondria, Ca2+ swelling absorbance, 30 min; inhibition, % at 10 µM; actives 1.4% (n = 360,000); AID 602449;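 active = inhibition of 50% or more, scaled per plate between neutral and stimulator controls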;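 also: 0% = DMSO wells given calcium and 100% = 1 mM EGTA wells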
EBV gp42 block: blocks Epstein-Barr virus glycoprotein 42 binding | Q1HVG2 | Fluorescence polarization binding assay, mP read-out | inhibition, % (tested at 21.74 µM) | actives 0.42% (n = 220,000) | AID 1085; in the data active = inhibition above about 50%
Target sequence (Q1HVG2 whole entry, looked up): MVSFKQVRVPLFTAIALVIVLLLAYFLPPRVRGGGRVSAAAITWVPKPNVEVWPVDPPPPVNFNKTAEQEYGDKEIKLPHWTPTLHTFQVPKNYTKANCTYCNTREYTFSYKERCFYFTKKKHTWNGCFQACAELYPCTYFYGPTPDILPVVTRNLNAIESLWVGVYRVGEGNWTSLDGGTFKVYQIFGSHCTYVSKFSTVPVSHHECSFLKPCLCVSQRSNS
Tb MetRS inh: Trypanosoma brucei MetRS inhibition. inhibition, % at 11.9 µM. purified T. brucei MetRS, ATP depletion, Kinase-Glo luminescence. actives 0.4% (n = 360,000);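 active = inhibition above a per-plate cutoff of the control wells' mean inhibition plus 3 SD, cut at about 5.5% in these data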;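 also: 0% = DMSO wells median and 100% = median of wells with control inhibitor compound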
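Dosing: 11.9 µM single point; system: parasite MetRS enzyme; technique: luminescence of leftover ATP; times: 15 min enzyme-compound preincubation, 2 h reaction, 10 min detection, 25 °C; replicates: each compound tested once; read-out basis: percent inhibition relative to median high and low control wells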
WT yeast gro inh: growth inhibition of WT yeast, mitochondrial fusion screen. mitochondrial fusion phenotypic screen, WT strain. inhibition, % at 10 µM. actives 2.1% (n = 190,000); in the data active = inhibition above about 58%; tested in S. cerevisiae
* = called active by the depositor; x = not tested or not shown.

SMILES	GRIN3A LBD mod	CHOP inh	MPTP inh	EBV gp42 block	Tb MetRS inh	WT yeast gro inh
CCc1ccccc1NC(=O)/C(=C/c1ccco1)c1ccccc1	-2.7	51.0	5.2	0.9	-1.6	59.1*
COc1ccc(-c2csc3ncnc(N4CCN(S(=O)(=O)c5ccc(Cl)s5)CC4)c23)cc1	11.5*	x	1.4	x	-0.4	x
COc1ccc(-c2cc(C(F)(F)F)nc(N3CCOCC3)n2)cc1	1.4	64.8	3.5	-8.7	0.4	4.8
O=C(Nc1nc(-c2cc(Cl)sc2Cl)cs1)c1ccccc1	2.2	-22.2	34.4	-13.0	-0.1	67.5*
Cc1ccc(S(=O)(=O)N2CCN(c3ccnc4cc(Cl)ccc34)CC2)cc1C	0.0	33.5	5.1	4.7	-0.4	69.1*
CSc1nc(N2CCOCC2)c2c(c1C#N)CCCCC2	-0.1	73.4*	-3.8	-1.3	-0.1	5.3
CCN(c1ccc(NS(=O)(=O)c2cc(Cl)ccc2Cl)cc1)C(C)C	-8.0	93.3*	1.7	-12.3	-0.1	5.4
CN(C)c1ccc(/C=N/NC(=S)NCc2ccccc2)cc1	-14.5	47.9	3.3	-1.3	-0.7	70.1*
COc1ccc(/C=N/OCC(=O)N=Nc2c(O)[nH]c3ccc(Br)cc23)cc1OC	-25.1	24.5	15.7	41.3	-0.4	20.7
COc1ccc(-c2csc(NC(=S)NC(=O)c3ccccc3)n2)cc1Br	39.8*	-25.8	1.8	-11.6	0.1	x
O=C(Nc1nc(-c2ccccn2)cs1)c1ccc(Cl)s1	19.2*	x	-0.2	-14.7	-0.3	66.5
Cc1ccc(-c2nc(Nc3ccc(O)cc3)c3ccccc3n2)cc1	33.9*	x	2.3	x	0.6	x
C=CCCC(=O)Nc1nc(C)c(-c2csc(Nc3cc(OC)ccc3OC)n2)s1	-1.8	75.3*	-0.3	-7.0	-0.3	25.0
Cc1csc(NC(=O)Cc2c(F)cccc2Cl)n1	-0.7	x	0.2	x	-0.4	x
O=C(Nc1nnc(-c2ccccc2)s1)c1ccccc1F	3.7	x	-1.2	x	-0.8	x
c1ccc(CN2CCC(Nc3nc(-c4cccs4)nc4ccccc34)CC2)cc1	5.1	74.9*	5.7	17.0	-0.6	47.8
CCN(CCNCC(O)COCc1ccc(Cl)cc1)c1cccc(C)c1 (stereo not given)	0.0	83.4*	42.4	-0.7	-1.1	62.4*
COC(=O)c1c(NC(=O)C2CC2)sc2c1CCN(C(C)=O)C2	0.4	15.6	-0.7	5.4	0.1	14.0
O=C(NCCC1=CCCCC1)C(=O)NCC(c1ccco1)N1CCN(c2ccccc2F)CC1 (stereo not given)	-0.3	62.3	2.5	-15.8	0.2	19.9
Cn1c(=O)c2cc3c(nc2n(C)c1=O)CC(c1ccccc1)CC3=O (stereo not given)	-0.6	26.1	1.1	0.1	-0.7	x
CC1CCN(c2nc(CN3CCCCC3)nc3scc(-c4ccccc4)c23)CC1	-0.1	30.1	3.5	-12.5	-0.1	67.7*
O=C(NCc1ccccc1)c1ccc(C(=O)N(C2CCCCC2)C2CCCCC2)cc1	-2.6	55.4	-2.3	-10.5	-0.6	61.5*
COc1ccccc1/C=N/NC(=O)c1nnn(-c2nonc2N)c1CN(C)c1ccccc1	3.9	x	0.9	x	-0.2	x
COC(=O)N1[C@H](C)C=C[C@]1(Cc1ccccc1)C(=O)OC	-0.6	x	-1.7	x	-0.2	x
CCOC(=O)Cc1cc(-c2ccc(OC)cc2)nc2ccc3ccccc3c12	-1.5	23.5	0.8	-2.3	-0.3	7.1
SMILES	GRIN3A LBD mod	CHOP inh	MPTP inh	EBV gp42 block	Tb MetRS inh	WT yeast gro inh
COc1ccnc(N=CNOCc2ccc(C)cc2)c1C#N	-2.2	-34.2	0.0	-1.8	-1.1	3.6
O=C(C1CC(=O)N(C2CCCC2)C1)N1CCN(c2ccccc2)CC1 (stereo not given)	0.2	x	-2.2	x	0.2	x
Fc1ccccc1C(c1nnnn1C1CCCC1)N1CCN(Cc2ccccc2)CC1 (stereo not given)	-0.4	23.0	2.2	85.0*	1.1	-4.3
Cc1ccccc1/C=N/n1c(C2CCCCC2)n[nH]c1=S	2.4	x	0.6	x	0.0	x
Cc1cccc(/C=N/NC(=O)c2ccc(NC(=O)c3cccc(Cl)c3)cc2)n1	14.9*	x	0.0	x	-0.7	x
O=c1[nH]c(SCc2nc3c(cnn3-c3ccccc3)c(=O)[nH]2)nc2ccccc12	-5.5	29.3	0.8	-83.9	-0.7	11.7
OCCC1CN(Cc2cccn2-c2ncccn2)CCN1Cc1ccc(F)cc1 (stereo not given)	-0.4	15.8	1.2	-3.2	-0.3	x

Compound activity from PubChem BioAssay.
